Measured values reported in the EternaBench riboswitch data.

Tested on: MS2 coat protein
Test: apparent Kd, MS2 coat protein; higher = weaker binding; RNA-MaP array; FMN 200 µM where present
Outline: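 The apparent Kd is reported as the median of filtered per-cluster binding-curve fits. To get these curves, designs transcribed by stalled E. coli RNA polymerase on Illumina sequencing-chip clusters were titrated with SNAP-549-labelled MS2 coat protein from 0.7 or 1.5 nM, doubling to 3 µM. Titrations were run without and then with constant ligand in 100 mM Tris-HCl pH 7.5, 80 mM KCl, 4 mM MgCl2, BSA, DTT, yeast tRNA and Tween-20, and green signal was normalised to red-channel RNA signal and control-cluster median Fmax.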

[1] = designed as: OFF switch for flavin mononucleotide, no ligand
[2] = ligand present: flavin mononucleotide, designed as: OFF switch for flavin mononucleotide
[3] = designed as: ON switch for flavin mononucleotide, no ligand
[4] = ligand present: flavin mononucleotide, designed as: ON switch for flavin mononucleotide

Sequence | apparent Kd [1] | apparent Kd [2] | apparent Kd [3] | apparent Kd [4]
GGUCGUCAAGUCAGGAUAUCGUAUAAUAGAUAUAACGAGAAGGGACAUGAGGAUCACCCAUGUCGUCUCAUCAG | 17.1 nM | 23.7 nM | – | –
GGUCGUCACAUUAACAUGAGGAUCACCCAUGUCAAAAGACAUGAGGAUAUGCAUCCUAAUUGGAUGCAGAAGGCAUGGACGACC | – | – | 507 nM | 32.7 nM
GGUCGUCACAUUAACAUGAGGAUCACCCAUGUCAAAUAACAUGAGGAUAUGCAUCCUAAUUGGAUGCAGAAGGCAUGGACGACC | – | – | 6.72 nM | 5.39 nM
GGUCGUCCCAUUAACAUGAGGAUCACCCAUGUCAAAAGACAUGAGGAUAUGCUACCUAAUUGGUAGCAGAAGGCAUGGACGACC | – | – | 1170 nM | 84.7 nM
GGUGAAGCAGGAUAUGUAUCGAUAUACAUGAGGAUCACCCAUGUCAUGUUCGAAUCGCAUAUAGAAGGGCUUCACC | 13.4 nM | 16.7 nM | – | –
GGUGAAUGAACAUGAGGAUCACCCAUGUACAGGAAACUGAAUGAGGAUAUCCAUAGCAAAGCUAUGGAGAAGGCAUGGGUCACC | – | – | 302 nM | 99.8 nM
GGUGCACGCACAGGAUAUCCGGCGAAGCUCGUCGGAGAAGGGUGACAUGAGGAUCACCCAUGUACGUGCAACCCAGUUUGAGAG | – | – | 85.2 nM | 31.4 nM
GGUGCGUAUGUGAGGAUAUGCUGGUCCUUGGUUCAGCAGAAGGCACAUGAGGAUCACCCAUGUGGUGUCGUACC | 289 nM | 26.4 nM | – | –
GGUGCGUAUGUUAGGAUAUGCUGGUCCUUGGAUCGGCAGAAGGUACAUGAGGAUCACCCAUGUGGUGUCGUUCC | 64.8 nM | 72.4 nM | – | –
GGUGCGUUUGUGAGGAUAUGCUGGUCCUUGGAUCAGCAGAAGGCACAUGAGGAUCACCCAUGUGGUGUCGUACC | 447 nM | 47.3 nM | – | –
GGUGGACAUGAGGAUCACCCAUGUGAGGAUAUCGGCCGGUUCGCGGUGGCUGGCGUCUCGAGAAGGCGCAUAGU | 36.9 nM | 40.2 nM | – | –
GGUGGCGUGAUAACGCUAGAUAUAACAUGAGGAUCACCCAUGUAGGAUAUCCCGCCGUGAGGGCGGGAGAAGGACAACCGAUGG | 37.1 nM | 34.9 nM | – | –
GGUUAUGAAGGAUAUACAUGAGGAUCACCCAUGUUACGUACUUCGGGAUUCUGCCAGUGUAGAAGGUCAUGUCU | 24.3 nM | 49.2 nM | – | –
GGUUCCUUCACAGGAUAUGCUAUCCUUUGGGUAGCAGAAGGGUGAUACAUGAGGAUCACCCAUGUGGAGCCAGGGCGUGAGCCC | – | – | 1260 nM | 428 nM
GGUUGGCGAGGAUAUACAUGAGGAUCACCCAUGUGGUCCUGCGGUGGAAUCGCCCUUUGUAGAAGGCGCGGGUC | 49.5 nM | 44.7 nM | – | –
GGUUGGCGAGGAUAUACAUGAGGAUCACCCAUGUGGUCCUGUGGCUGGUCUUACCUUUGUAGAAGGCGCGGGUC | 88.4 nM | 93.2 nM | – | –
GGUUGUCAUAGUCAUCCUUAACGUACAUGAGGAUCACCCAUGUAGGAUAUGCUACUCAAAGAGUAGCAGAAGGGCGUGUGUCUU | 31 nM | 35.5 nM | – | –
GGUUGUCAUAGUCAUCCUUUCCGUACAUGAGGAUCACCCAUGUAGGAUAUGCUACUCACGGUGUGGCAGAAGGGCGUGUGUCUU | 17.9 nM | 19.9 nM | – | –
GUAAACGAUGAGGAUAUAUGAUAUCAAAGCAUCAUAGAAGGCAUCACAUGAGGAUCACCCAUGUGAUCUUCUUU | 17.5 nM | 78.5 nM | – | –
GUAAAGUGAGGAUAUGGUAAAGUAAGUAUUUAGUAAGUAAUCCAGAAGGCACAUGAGGAUCACCCAUGUAAAUG | 29.3 nM | 35.8 nM | – | –
GUAAGCAUGUCAGGAUAUCGCAAUAUCAAACCGUGAGAAGGGACAUGAGGAUCACCCAUGUAUUGUUCGGGAGGACCCAGCUGA | 67.3 nM | 358 nM | – | –
GUAAUUAAUGUAGGAUAUGCAAGGCGAACCUAAGCAGAAGGACAUGAGGAUCACCCAUGUAUUGCGGUCUGCGUUCAGAUCGCU | 19.5 nM | 49.5 nM | – | –
GUACCUUAUGAGAAGGCGAUCAUGAAACAUGAUCGAGGAUAUCAUGUAAACAUGAGGAUCACCCAUGUAUGGGUAUUAUGGUAC | – | – | 191 nM | 25.6 nM
GUACCUUAUGAGAAGGCGAUCAUGAAACAUGAUCGAGGAUAUCAUGUAAACAUGAGGAUCACCCAUGUAUGGGUAUUAUGGUAU | – | – | 43.9 nM | 11.3 nM
GUACCUUAUGAGAAGGCGGUCAUGAAACAUGAUCGAGGAUAUCAUGUAAACAUGAGGAUCACCCAUGUAUGGGUAUUAUGGUAA | – | – | 61.1 nM | 11.2 nM
GUACUAAAGCUUUGCUUUAGUCGUACAUGAGGAUCACCCAUGUAGGAUAUGGUAGGCUUUGCUUACUAGAAGGAUAGAGUGAUC | 110 nM | 36.1 nM | – | –
GUACUACCCACAGAUAACUUAGCCAGAAGGGUCUACAUGAGGAUCACCCAUGUGGUCCAAAGUGGACAGGAUAUGGAAACGGUU | 139 nM | 12.2 nM | – | –
GUACUGAAGCUUUGCUUUAGUCGUACAUGAGGAUCACCCAUGUAGGAUAUGGUAGGCUAUGCUUACUAGAAGGAUAGAGUGAUC | 88.8 nM | 46.4 nM | – | –

Sequence | apparent Kd [1] | apparent Kd [2] | apparent Kd [3] | apparent Kd [4]
GUACUGACAGGAUAUACAUGAGGAUCACCCAUGUCCUUAUGCUGACAAAAGUCAGCGUGUAGAAGGGUCUGUAC | 141 nM | 385 nM | – | –
GUACUGUAGUGAGGAUAUACGAGUUCGAUAGAACGGCGAUCCAAUUAUACAUGAGGAUCACCCAUGUAGAAGGCACUUCAGUAC | 8.88 nM | 50 nM | – | –
GUACUGUAGUGAGGAUAUACGAGUUCGAUAGAACGGCGAUCCAUUUAUACAUGAGGAUCACCCAUGUAGAAGGCACUUCAGUAC | 6.32 nM | 53.9 nM | – | –
GUAGAGUAAGGAUAUCGUGAAUAGGAUAGAAUGGUUAGAAACGAGAAGGUACAUGAGGAUCACCCAUGUAAUGU | 20.7 nM | 21.3 nM | – | –
GUAGAGUAGUGAGGAUAUACGAGAUCGAUAGAUCGGCGAUCCAUAUAUACAUGAGGAUCACCCAUGUAGAAGGCACUUCUCUAC | 6.99 nM | 103 nM | – | –
GUAGAGUAGUGAGGAUAUACGAGUUCGAUAGAACGGCGAUCCAUUAAUACAUGAGGAUCACCCAUGUAGAAGGCACUUCUCUAC | 6.4 nM | 69.3 nM | – | –
GUAGAGUCAGGAUAUACGAGAUCGAAAGAUCGGCGAUCCAUACAUGAGGAUCACCCAUGUAGAAGGGACUCUAC | 15.6 nM | 148 nM | – | –
GUAGAGUCAGGAUAUACGAGAUCGAAAGAUCGUCGAUCCUUACAUGAGGAUCACCCAUGUAGAAGGGACUCUAC | 22.7 nM | 238 nM | – | –
GUAGCAUAAUCAGGAUAUUCAGCGAAUAGAUUGACAUGAGGAUCACCCAUGUGGCGAAAGCCUCGGGAGAAGGGAUAAUGCUAC | – | – | 399 nM | 76.8 nM
GUAGCAUACCGAGGAUAUUCAGGGCGUGGAUAUACAUGAGGAUCACCCAUGUGGCGAAAGCCUAGGGAGAAGGCGGAAUGCUAC | – | – | 23.6 nM | 17 nM
GUAGCAUACCGAGGAUAUUCAGGGCUUAUAUAAACAUGAGGAUCACCCAUGUGGCGAAAGCCUAGGGAGAAGGCGGAAUGCUAC | – | – | 14.9 nM | 13.1 nM
GUAGCAUACCGAGGAUAUUCAUAUAGGAAACAAACAUGAGGAUCACCCAUGUGGCGAAAGCCUUGGGAGAAGGCGGAAUGCUAC | – | – | 115 nM | 21.1 nM
GUAGCAUACCGAGGAUAUUCAUAUAGGAAACUAACAUGAGGAUCACCCAUGUGGCGAAAGCCUUGGGAGAAGGCGGAAUGCUAC | – | – | 408 nM | 29.2 nM
GUAGCAUACCGAGGAUAUUCCGGGCAUAAAUAAACAUGAGGAUCACCCAUGUGGCGAAAGCCUAGGGAGAAGGCGGAAUGCUAC | – | – | 15.2 nM | 13.6 nM
GUAGCAUACGGAGGAUAUUCAUAUAAUAAAUAAACAUGAGGAUCACCCAUGUGGCGAAAGCCUUGGGAGAAGGCCGAAUGCUAC | – | – | 805 nM | 39.8 nM
GUAGCAUGCAGGCAGGAUAUUCAUAUUAAAACAUGAGGAUCACCCAUGUAGGCCGAAAGGCCUUGGGAGAAGGGCCACAUGCUAC | – | – | 786 nM | 52.6 nM
GUAGCUAUCGCAGGAUAUCCUCAGGCGAAAGCCACAUGAGGAUCACCCAUGUAUAUAAAGAAUAUGGAGAAGGGCGAUAGCUAC | – | – | 1670 nM | 185 nM
GUAGCUAUCGGAGGAUAUUCAAUAUACAUGAGGAUCACCCAUGUUAAAGUGGGAGAAGGCCGAUAGCUACAAGAGCGAAAGCUC | – | – | 13.6 nM | 6 nM
GUAGCUAUCGGAGGAUAUUCAUACCGGAAACGGACAUGAGGAUCACCCAUGUAGCGAAAGCCUUGGGAGAAGGCCGAUAGCUAC | – | – | 919 nM | 103 nM
GUAGCUAUCGGAGGAUAUUCAUACCGGAAACGGACAUGAGGAUCACCCAUGUGGCGAAAGCCGUGGGAGAAGGCCGAUAGCUAC | – | – | 875 nM | 43 nM
GUAGCUAUCGGAGGAUAUUCAUACUGGAAACGGACAUGAGGAUCACCCAUGUGGCGAAAGCCUUGGGAGAAGGUCGAUAGCUAC | – | – | 177 nM | 10.1 nM
GUAGCUAUUAAAGGAUAUUCAUACCGGAGACGGACAUGAGGAUCACCCAUGUGGCGAAAGCCUUGGGAGAAGGUUAUUAGCUAC | – | – | 452 nM | 17.7 nM
GUAGUGCUCAUAGGAUAUCGGGAGCAACGUAGACAGGUUGCACAUGAGGAUCACCCAUGUAAAGUCGAGAAGGGUGAUCACGCC | – | – | 599 nM | 177 nM
GUAGUGUAGUGAGGAUAUACGAGAUCGAUAGAUCGGCGAUCCAUUAAUACAUGAGGAUCACCCAUGUAGAAGGCACUUCACUAC | 6.01 nM | 70.7 nM | – | –
GUAGUUGUGUGGUUGAGGAUAGGGCAGGAUAUACAUGAGGAUCACCCAUGUGAAGCGGGAAGGAGGUAGAAGGGCCAACGUCAU | 13.7 nM | 10.9 nM | – | –
GUAUAUAUUACAUGAGGAUCACCCAUGUCAGAACGGGUAAUCAGAAGGUAUUAUUAGAGAAAGGGUAAGGAUAUGAUUAUAUAC | – | – | 577 nM | 321 nM
GUAUAUCACUCAGGAUAUCUGUAAUUUAUUGAAACAUGAGGAUCACCCAUGUUCAUAAAUUUAUAGGAGAAGGGAGAGAUAUAC | – | – | 4.39 nM | 4.58 nM
